How the values were obtained:
Candida albicans [1] = experiment: Reduction in APE2 gene expression in compound pre-treated Candida albicans CAI4 expressing delta-cph1/delta-efg1 gene grown on human Caco2 cells monolayer at 16 ug/ml pre-treated for 2 hrs measured after 6 hrs by RT-PCR method; assay type: functional, Caco-2
Summary of the method: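 Blastoconidia are pre-incubated 2 h with 16 µg/ml sulfone in RPMI. They are then washed, resuspended in RPMI and placed on Caco-2 monolayers at 37°C, with RNA taken at 6 or 18 h. Real-time RT-PCR uses SYBR Green with 250 nM primers and 60 ng cDNA: 95°C 15 min, then 45 cycles of 94°C 15 s and 60°C 1 min, plus a melt curve. APE2 is normalized to ACT1 by 2^-ΔΔCt with 90028 as calibrator; three experiments.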

Candida albicans [2] = experiment: Reduction in APE2 gene expression in compound pre-treated Candida albicans SC5314 grown on human Caco2 cells monolayer at 16 ug/ml pre-treated for 2 hrs measured after 6 hrs by RT-PCR method; assay type: functional, Caco-2
Summary of the method: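 Caco-2 was seeded at 1.2×10^5 cells/ml in EMEM (10% FCS, 1 mM pyruvate, no antibiotics) for 18 h at 37°C, 5% CO2. Yeast (10^4 cfu/ml) was pre-incubated 2 h in RPMI with 16 µg/ml sulfone, washed, resuspended in RPMI and inoculated onto the monolayer at 37°C. APE2 mRNA was measured by SYBR qPCR against ACT1 (2^-ΔΔCt, 90028 calibrator), in triplicate.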

In the case of `NNc1ccc(S(=O)(=O)C(Cl)(Br)Br)cc1[N+](=O)[O-]`, the “fold change (FC)” value (Candida albicans [1]) is reported as 10.26 and the ΔCt (Candida albicans [2]) is reported as 6.39.

Source: ChEMBL document CHEMBL3351861, “New synthetic sulfone derivatives inhibit growth, adhesion and the leucine arylamidase APE2 gene expression of Candida albicans in vitro” (2015)
